The list is not random: actives were taken first. Their share in the collection is about 2%.
ASAP1 inh = ASAP1 ArfGAP inhibition; Q9ULH1; ASAP1-stimulated ARF1 GTP hydrolysis, GDP FP detection; inhibition, % at 16.5 µM; actives 0.19% (n = 360,000); in the data active = inhibition above about 25%;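 also: 0% = vehicle with enzyme and substrate and 100% = no enzyme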
MBD2 inh = MBD2-methylated oligo binding inhibition | Q9UBB5 | TR-FRET, MBD2 binding to methylated oligonucleotide | inhibition, % at 4.4 µM | actives 0.31% (n = 370,000) | AID 686964; in the data active = inhibition above about 13%
Target sequence (Q9UBB5 whole entry, looked up): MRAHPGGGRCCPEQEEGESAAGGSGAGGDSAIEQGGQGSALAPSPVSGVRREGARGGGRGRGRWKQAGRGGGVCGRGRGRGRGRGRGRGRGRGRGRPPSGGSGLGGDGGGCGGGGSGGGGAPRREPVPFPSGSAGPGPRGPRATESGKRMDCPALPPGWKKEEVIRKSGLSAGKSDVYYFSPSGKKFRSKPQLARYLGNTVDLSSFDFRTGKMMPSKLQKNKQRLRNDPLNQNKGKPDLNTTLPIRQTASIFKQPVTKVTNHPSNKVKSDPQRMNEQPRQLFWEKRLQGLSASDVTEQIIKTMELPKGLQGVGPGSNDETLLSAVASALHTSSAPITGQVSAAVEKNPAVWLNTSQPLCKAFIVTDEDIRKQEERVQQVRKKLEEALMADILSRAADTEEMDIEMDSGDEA
UHRF1 MBD2 ctr = UHRF1 methyl-DNA binding inhibition. UHRF1 binding to methylated oligo, TR-FRET. actives 0.75% (n = 370,000). inhibition, % at 4.4 µM. AID 687016; in the data active = inhibition above about 21%;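 also: UHRF1 SRA domain binding a hemimethylated CpG hairpin DNA probe; 0% = median of test compound wells and 100% = reference inhibitor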
LEDGF integ inh = blocks HIV-1 LEDGF/p75-dependent DNA integration; TR-FRET IN-LEDGF/p75 DNA integration, Eu/Cy5; inhibition, % at 3.7 µM; actives 0.64% (n = 370,000);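 active = inhibition above the screen-wide mean plus 3 SD, cut at about 13% in these data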;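 also: signal is the Cy5 over europium emission ratio at 671 and 618 nm; 0% = plate median of compound wells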
ARFGAP1 inh = inhibitors of rat ARFGAP1. Q62848. Arfgap1-stimulated ARF1 GTP hydrolysis, GDP FP detection. inhibition, % at 16.5 µM. actives 0.26% (n = 360,000);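 active = inhibition above a per-plate limit, mean inhibition of low control wells plus 3 SD, cut at about 25% in these data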;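 also: 0% = DMSO wells with enzyme and 100% = wells lacking Arfgap1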
Target sequence (Q62848 1-136 limits assumed): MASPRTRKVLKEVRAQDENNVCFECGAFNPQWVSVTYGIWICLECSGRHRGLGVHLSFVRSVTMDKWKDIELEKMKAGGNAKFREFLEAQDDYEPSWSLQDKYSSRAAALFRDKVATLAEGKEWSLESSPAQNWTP
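Assay system: purified rat His6-Arfgap1 residues 1-136 (GAP domain); Reagent: human Δ17 ARF1 bound to GTP; Dosing: 16.5 µM single point, 1.26% DMSO; Times: GTP hydrolysis reaction 2 h at 25 °C; Signal: FP, GDP Alexa 633 tracer displaced from anti-GDP antibody, 620/688 nm; Measure: % inhibition from polarization.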
TDP2 inh = blocks human TDP2 phosphodiesterase activity; inhibition, % at 12.8 µM; recombinant TDP2, T5PNP hydrolysis, p-nitrophenol absorbance 415 nm; actives 0.34% (n = 370,000); O95551; AID 720702;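 active = inhibition above the mean of all tested compounds plus 3 SD, set per campaign, cut at about 25% in these data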;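 also: 0% = DMSO with enzyme and 100% = buffer with substrate but no TDP2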
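System – recombinant human TDP2 · Quantity – TDP2 enzyme at 120 nM final · Doses – single concentration, 12.8 µM nominal, with 1% DMSO · Incubation – 2 h at 37 °C · Measured by – epi absorbance of p-nitrophenol freed from T5PNP by hydrolysis · Read-out – % inhibition relative to enzyme-containing and enzyme-free wells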
IN multimer act = activates HIV-1 integrase multimerization in LEDGF counter-screen; actives 17% (n = 2,000); TR-FRET HIV-1 integrase multimerization, biochemical; shares compounds with LEDGF integ inh; activation, % at 7.7 µM; in the data active = activation above about 8.9%
TRFRET interf = optically interferes with TR-FRET readout in LEDGF counter-screen; shares compounds with LEDGF integ inh; TR-FRET optical interference counterscreen, HIV-1 IN multimerization; inhibition, % at 7.7 µM; 2,000 tested, under 10 active; AID 1053135;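 active = inhibition above the mean over all tested compounds plus 3 SD, which no compound reached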;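 also: 0% = integrase with antibodies and DMSO and 100% = antibodies without integrase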
LEDGF integ conf = LEDGF/p75-dependent HIV-1 integration inhibition, confirmation | shares compounds with LEDGF integ inh | TR-FRET LEDGF/p75-dependent HIV-1 integration, biochemical | inhibition, % at 3.7 µM | actives 36% (n = 2,000); in the data active = inhibition above about 14%
* = called active by the depositor; . = not tested or not shown.

SMILES	ASAP1 inh	MBD2 inh	UHRF1 MBD2 ctr	LEDGF integ inh	ARFGAP1 inh	TDP2 inh	IN multimer act	TRFRET interf	LEDGF integ conf
O=C(NCCN1CCC2(CC1)C(=O)NCN2c1ccccc1)c1ccc(F)cc1F	-4	3	1	6	-2	1	.	.	.
Clc1ccc(OCC#CCN2CCOCC2)cc1	9	1	-2	24*	15	4	0	0	3
Cc1ccc(S(=O)(=O)Nc2cc(C(=O)N3CCC4(CC3)OCCO4)ccc2N2CCCCC2)cc1	10	-2	-1	16*	3	1	-1	2	-1
Cc1cccc(OCCn2cccc2/C=C2/C(=O)NC(=O)N(Cc3ccco3)C2=O)c1	9	4	49*	50*	-16	8	4	-15	24*
NCCc1cc(O)c(O)cc1O	6	25*	58*	56*	-13	8	64*	-324	75*
COc1ccc(CN2C(=O)NC(=O)/C(=C\c3ccco3)C2=O)cc1	6	3	13	14*	-8	-3	6	-21	18*
CN1C[C@H](CO)C=C2c3cccc4[nH]cc(c34)C[C@H]21	0	-5	-5	16*	10	13	1	-4	3
Cc1ccc(OC(=O)N(C)C[C@H]2OCc3cnnn3CCCC(=O)N([C@H](C)CO)C[C@H]2C)cc1	-11	-6	2	4	-3	2	.	.	.
Cc1cc(/C=C2/C(=O)NC(=O)N(Cc3ccco3)C2=O)c(C)n1-c1ccccc1	-1	7	45*	53*	-2	-10	1	-4	11
Cc1cc(/C=C2\C(=O)NC(=O)N(c3cccc(Br)c3)C2=O)c(C)n1C	1	1	7	1	-9	5	.	.	.
COOCC1(C(=O)OC)C[C@H](c2ccc(OC)cc2)N(Cc2ccccc2OC)[C@@H]1c1ccccc1C (stereo partly drawn)	3	0	-2	2	5	-10	.	.	.
Cc1cc(C)c(NC2=NCCS2)cc1C	-2	2	0	2	-3	7	.	.	.
Cc1ccccc1CN1Cc2cnnn2-c2ccccc2C1C#N (stereo not drawn)	-3	3	-3	-2	-2	2	.	.	.
O=P(O)(O)CN1CCNCCN(CP(=O)(O)O)CCNCC1	-15	-5	0	-32	0	-4	.	.	.
CN1C(=O)NC(=O)[C@]2(Cc3ccccc3N3CCN(c4ccccc4)CC32)C1=O (stereo partly drawn)	-2	0	0	40*	-16	11	0	-1	4
O=C(CN1C(=O)CN=C(c2ccccc2)c2cc(Cl)ccc21)NC1CCCCC1	.	-1	3	-4	.	-8	.	.	.
O=C(CN1CCOCC1)c1ccc(Br)cc1	2	-6	1	6	9	11	.	.	.
Clc1cccc(CNCCc2ccc3c(c2)OCO3)c1	-3	2	0	15*	0	11	0	0	-2
CC(C)(C)OC(=O)NCCCCC(N)[P+](=O)O (stereo not drawn)	.	-3	0	-3	.	7	.	.	.
CN1CCC(O)(c2ccccc2)C2CCCC21 (stereo not drawn)	9	0	8	37*	0	9	-3	14	2
Cc1ccc(S(=O)(=O)NCCC(=O)Nc2ccc(Cl)cc2C(=O)c2ccccc2)cc1	-12	-2	0	28*	6	1	1	-6	-2
Cc1ccc(OCC(=O)Nc2ccc(Cl)cc2C(=O)c2ccccc2)cc1	-2	0	4	-2	-1	-2	.	.	.
Cc1cc(/C=C2\C(=O)NC(=O)N(c3cccc(F)c3)C2=O)c(C)n1-c1cc(C(=O)O)cc(C(=O)O)c1	13	6	33*	39*	11	0	5	-27	24*
CCN(CC)c1ccc(N=Cc2c(O)n(-c3ccccc3)c(=O)[nH]c2=O)cc1	7	-4	3	12	9	1	.	.	.
CCN(CC)c1ccc(N=Cc2c(O)[nH]c(=O)[nH]c2=O)cc1	-4	-5	11	26*	0	8	12*	-44	3
SMILES	ASAP1 inh	MBD2 inh	UHRF1 MBD2 ctr	LEDGF integ inh	ARFGAP1 inh	TDP2 inh	IN multimer act	TRFRET interf	LEDGF integ conf
COc1ccc(N2C(=O)NC(=O)/C(=C\c3ccc([N+](=O)[O-])s3)C2=O)cc1	-14	1	5	18*	-6	-10	1	-3	33*
Cc1cc(/C=C2\C(=O)NC(=O)N(c3ccc(Br)cc3)C2=O)c(C)n1-c1cc(C(=O)O)cc(C(=O)O)c1	6	11	44*	44*	-2	13	3	-16	31*
O=C(O)c1cc2ccccc2n1C1CCN(Cc2ccccc2)CC1	.	4	-1	-1	.	5	.	.	.
CC(=O)c1ccc2c(c1)C1C(Cl)C(Sc3ccccc3[N+](=O)[O-])CC1C(C(=O)O)N2 (stereo not drawn)	-1	4	9	14*	0	6	6	-28	20*
CN1C2(C)c3ccccc3C1(c1ccccc1)c1ccccc12	0	1	-1	4	9	0	.	.	.
O=c1[nH]c(=S)[nH]c(O)c1/C=C1/C=c2ccccc2=N1	8	-6	-3	-1	-10	4	.	.	.
CCN(CC)c1ccc(N=Cc2c(O)n(-c3ccccc3C)c(=O)[nH]c2=O)cc1	-5	-6	4	28*	1	7	1	-3	5
CCCCCn1c(N)c(C(=O)NCc2cccs2)c2nc3ccccc3nc21	11	-3	-3	1	10	-10	.	.	.
COc1ccc(OCC#CCN2CCCCCC2)cc1	-16	2	7	0	-2	10	.	.	.
O=C(O)COc1cc(Cl)c(Cl)cc1Cl	14	-4	-2	4	-5	8	.	.	.
COc1c2c(cc3c1OCO3)CCN(C)C2	11	4	1	-1	3	0	.	.	.

From PubChem BioAssay
